From the EternaBench riboswitch data

System: MS2 coat protein
Test: apparent Kd, MS2 coat protein; higher = weaker binding; RNA-MaP array
How it was run: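 Designed RNAs were transcribed in place on an Illumina sequencing chip from sequenced DNA templates. At room temperature and with or without input ligand, they were incubated with fluorescently labeled MS2 coat protein from 1.5 nM to 3 μM, for 0.8–1.5 h at the lowest and 10–20 min at the highest concentrations. Apparent Kd is the median of the binding-curve fits made per cluster, with designs measured on fewer than 10 clusters excluded.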

[1] = designed as: OFF switch for flavin mononucleotide, no ligand
[2] = ligand present: flavin mononucleotide, designed as: OFF switch for flavin mononucleotide
[3] = designed as: ON switch for flavin mononucleotide, no ligand
[4] = ligand present: flavin mononucleotide, designed as: ON switch for flavin mononucleotide
[5] = designed as: OFF switch for tryptophan, no ligand
[6] = ligand present: tryptophan, designed as: OFF switch for tryptophan
[7] = designed as: OFF switch for theophylline, no ligand
[8] = ligand present: theophylline, designed as: OFF switch for theophylline

Sequence | apparent Kd [1] | apparent Kd [2] | other results
GACAUGAGGAUCACCCAUGUUAAAGAUCCCAGCAUGCAACUCAGAAGGCUAAACUGUGGAUAGAAAGAGGAUAUGAGUUUAUAC | 0.00962 µM | 0.00957 µM | 
CGAGUUUGCAAAGGAUAUCGGUUUUGAACAGACCGAGAAGGUUGACUGUACAUGAGGAUCACCCAUGUGUGCUCGAUAUAAAGA |  |  | apparent Kd [3]: 0.00772 µM; apparent Kd [4]: 0.00704 µM
UGUCACUGUUUGGUUCAAUGAAGAAGAAUUCGAGGACCGGUACGGCCGCCACUCGCUAUGCAACAUGAGGAUCACCCAUGUAAAA |  |  | apparent Kd [5]: 0.0158 µM; apparent Kd [6]: 0.0153 µM
AAUCGCCUGGGUCGCAUCCUUGCUCCGGAUACCAGUCAAUAGUUGGACCCUUGGCAGCCGUAGACAUGAGGAUCACCCAUGUAUA |  |  | apparent Kd [7]: 0.0538 µM; apparent Kd [8]: 0.109 µM
CACGUACAUGAGGAUCACCCAUGUAUGUCCGAAACGCGAGUACAGGAUAUGAUAUGGAGAAGUCUUCAGAAGGGUACAAAUCGC |  |  | apparent Kd [3]: 0.0584 µM; apparent Kd [4]: 0.0216 µM
AUAAUAACAUGAGGAUCACCCAUGUCCUCUUGGCGGCGGCUUAGAAGGUCGACUACUUUUCUUUCGAAGGAUAUAACCUGUUCU | 0.913 µM | 0.733 µM | 
CUCUUAGAAGGAUAUUAAUAAUGUUACAUGAGGAUCACCCAUGUCUCAAUAUGUGACCGUUAAGAAGGUCUAUCGC | 0.0092 µM | 0.00816 µM | 
UAGUCAUCGGCAGGAUAUUCGCUAGUAGACUAUGAAGAAGGGCCACGUACCUCACAAACAUGAGGAUCACCCAUGUAUCUGGAC | 0.0392 µM | 0.029 µM | 
CCUUAGUGAGGAUAUGCAUAGCCUUGGCGGCCAGGAGCCAAGCAGAAGGCACAUGAGGAUCACCCAUGUCCGGU | 0.0166 µM | 0.0228 µM | 
GUGAGACAUGAGGAUCACCCAUGUUAGGAUAUAAAAGGCAAACGUAAUGGCGAGGUUAAUAGAAGGAACAGAAA | 0.0156 µM | 0.0119 µM | 
ACUGCUGUAGGAUAUCAACGAAAUAACAUGAGGAUCACCCAUGUGGCAGUGAUCAGCAGUUGAGAAGGACAUGGCC | 0.0109 µM | 0.0113 µM | 
AGUAGGCAUUCAGGAUAUGGGGAUUUCUCACUGCCACAUGAGGAUCACCCAUGUGGAAGGUACACCCAGAAGGGAAAGUGGUUA |  |  | apparent Kd [3]: 0.017 µM; apparent Kd [4]: 0.0113 µM
UAACCAUGCAAAGGAUAUCCAAUACUAUGAGACGGAGAAGGUAGAAACAUGGAGAAUUCCUACAUGAGGAUCACCCAUGUUAGA | 0.387 µM | 0.245 µM | 
UCUUCAAUAGUAAGGAUAUCCAUAACAACAUUCAAGGAGAAGGUACAUGAGGAUCACCCAUGUGGAGUCAAUAA | 0.0131 µM | 0.0198 µM | 
GAAAUAGUAGUUAGGAUAUGUAAUUGAAGACAUAUACAGAAGGAACAUGAGGAUCACCCAUGUAUUGGGAUGGA | 0.196 µM | 0.126 µM | 
AGGACGUCAGGAUAUUCUAUGUGGCUCUAAUGGCCGACCAUGAAGAAGGGACAUGAGGAUCACCCAUGUGAGCU | 0.0257 µM | 0.0501 µM | 
CCAUUGUCAGGAUAUUGUGGUUUAGCGUCGAAAGGGCUUAGCAAGAAGGGACAUGAGGAUCACCCAUGUGUAGU | 0.0338 µM | 0.146 µM | 
GUAUGAGAAGCAUAUACAUGAGGAUCACCCAUGUCCUCAGCGGAGGAUAUGUCUUUCAGGAGUAUACAGAAGGCCGCGGAAUUC | 0.346 µM | 0.26 µM | 
UAAGAGUCGGCAGGAUAUGUCCCUUGAGCGCAGACAGAAGGGCCACUAUCUUUCACAUGAGGAUCACCCAUGUCCUCCCUGGAG | 0.049 µM | 0.0616 µM | 
AGCAGAGCCUAGAAGGCAGUGCAGACCGCGCACUGAGGAUAUAGACUUUAAGAUUGUACAUGAGGAUCACCCAUGUUGAGUGGG | 0.563 µM | 0.45 µM | 
GAAUUAGUGUUGGAGGAUAUCCCAUGUCUUACAUGAGGAUCACCCAUGUCCGGACAACGACAAAAGGAGAAGGCCAUCAUCAUGUC |  |  | apparent Kd [3]: 0.772 µM; apparent Kd [4]: 0.0808 µM
CCUCGUGGACAGGAUAUACACUCGUAUGAUCAUGUAGAAGGGUCCACAUGAGGAUCACCCAUGUUGACAGCCGU | 0.0605 µM | 0.0814 µM | 
ACUGCUUUAGCGGCCGCCACUACAUGGACACUUACACUUUCUUGUUACAUGAGGAUCACCCAUGUUAGGACCGGGCUUGUACGGA |  |  | apparent Kd [5]: 0.0621 µM; apparent Kd [6]: 0.0782 µM
UGAUUAUACUUUGAGGAUAUACUAGGACUCACAUGAGGAUCACCCAUGUGUGCGGCUAUACGAGCGUAGAAGGCAAAUACUCCGGC |  |  | apparent Kd [3]: 0.00931 µM; apparent Kd [4]: 0.00791 µM

Sequence | apparent Kd [1] | apparent Kd [2] | other results
GCAGGAAAGCAGAAGGACACCACAUGAGGAUCACCCAUGUCGGCGCUGACUUUGAUCUUGAGGAUGUAGGAUAUGCGUUUCGGA | 0.00876 µM | 0.0174 µM | 
AUGCACGGGCUAAUCUGCGAUUGGCACGAUACCAGAGAUCAAGACCUCCCUUGGCAGCGUGUCACAUGAGGAUCACCCAUGUGGA |  |  | apparent Kd [7]: 0.131 µM; apparent Kd [8]: 0.0948 µM
AGAACCCAAGAGGAUACCAGAACGACAAUCAAAUCUUUUUACAUGAGGAUCACCCAUGUUUUCCCUUGGCAGCCUCAUGCACGAC |  |  | apparent Kd [7]: 0.0721 µM; apparent Kd [8]: 0.0607 µM
GUUUACAUGAGGAUCACCCAUGUCGCCGGCCGAGGACCGGUACGGCCGCCACUCGUCCUAAUGGCACUUGACUUCCCUAUUAAGU |  |  | apparent Kd (designed as: ON switch for tryptophan, no ligand): 0.0203 µM; apparent Kd (ligand present: tryptophan, designed as: ON switch for tryptophan): 0.0243 µM
GGAACAUGAGGAUCACCCAUGUAAUCACGACGAGGACCGGUACGGCCGCCACUCGUAUUCACGCAAGGUAGAGGAAUACGUAGGC |  |  | apparent Kd [5]: 0.0126 µM; apparent Kd [6]: 0.0138 µM
GUCUCUAGGACAGGAUAUCUCCUCAGGGAUGCGAGAGAAGGGUCUAUUGACAUGAGGAUCACCCAUGUGGAUCAUGUCUAUGAU | 0.378 µM | 0.352 µM | 
AACAAACAUGAGGAUCACCCAUGUGAGGAUAUCAAGUCCAUACCCUAAGAGGGAGUUUUGAGAAGGCACGUGUA | 0.0112 µM | 0.0151 µM | 
UGCUGCUCGAGAGGAUAUACGAAAUGGAACAUGAGGAUCACCCAUGUAUAUCUCCACAAACAGACGUAGAAGGCACAAUAAGGA |  |  | apparent Kd [3]: 0.0582 µM; apparent Kd [4]: 0.0457 µM
GCUGCCGUCGGUGAAAACUCCCAUGCAGAUACCAGCGCAUUCCGCCGCCCUUGGCAGCUGCAUACAUGAGGAUCACCCAUGUGUU |  |  | apparent Kd [7]: 0.0844 µM; apparent Kd [8]: 0.147 µM
GAUCCGCUCGAGAAGGUCGUCGGGCACCGAGUCGAAGGAUAUCGAGAAUGAAGACAUGAGGAUCACCCAUGUGAGGAGCGAUCC | 0.136 µM | 0.126 µM | 
CCCGGUGACUAGAAGGCGCCACAUGAGGAUCACCCAUGUAUCAAAGACCGGUGAUUGCCGACGGGCGAGGAUAUAGGUGCGACG | 0.00818 µM | 0.0145 µM | 
GUAACGUGCAAAGGAUAUAUACAUGAGGAUCACCCAUGUCGGAAUGAGAUCAAGGUCGCUCGCCUAUAGAAGGUUGGCGCUACU | 0.0867 µM | 0.0439 µM | 
AGGGUACAUGAGGAUCACCCAUGUUAGGAUAUGUCCGGUACGGCCGCCGUACCAGGCAACAGAAGGAACACAGC | 0.0302 µM | 0.0262 µM | 
CUAAUGGUUGCAGGAUAUCGAAAACCGCACAUGAGGAUCACCCAUGUCGCUAAGCGUGACAUAGUCGAGAAGGGCAUGACAACU | 0.0373 µM | 0.0148 µM | 
UUACAACUAAUGGAUACCAGCCGCGUGCUAGUGGUAGCAUACAUGAGGAUCACCCAUGUCGGCCCUUGGCAGCCACGCCCAUGCU |  |  | apparent Kd [7]: 0.0145 µM; apparent Kd [8]: 0.0215 µM
GGAUACUUUGGAGGAUAUAAUUUUAUCAUCACUUGUGAUCGAUGACAUGAGGAUCACCCAUGUAAUUAGAAGGCCAUUAAUUAC |  |  | apparent Kd [3]: 0.239 µM; apparent Kd [4]: 0.0384 µM
CUCGCGUGAGGAUAUGCCACGCCCGAAAGGCCGGGUCAUCGGCAGAAGGCACAUGAGGAUCACCCAUGUAUCGC | 0.0133 µM | 0.0639 µM | 
GUGGGCGCUGAGAAGGACCGGAGACGCCGAUUGGUAGGAUAUCAGAAAGGUGCCGGUGAUUACAUGAGGAUCACCCAUGUAUGG | 0.0228 µM | 0.0202 µM | 
CGCUAACAUGAGGAUCACCCAUGUGAGGAUAUUCGCGGCGGACCGGGCUUUGGCGCUCGAAGAAGGCACAACGG | 0.0128 µM | 0.0245 µM | 
UUAUCGGUCUCAGGAUAUCAGUAUCACUCAUUAUGAGAAGGGAGACACUCCGGAACAUGAGGAUCACCCAUGUGGGCCUUGGGU | 0.172 µM | 0.103 µM | 
GCUCUACAGGAGAAGGUCAUAUCAUCGGUUAUUGAAGGAUAUCCUCAAGGGACGCUGAGGCGUACAUGAGGAUCACCCAUGUCC |  |  | apparent Kd [3]: 0.0841 µM; apparent Kd [4]: 0.0522 µM
UAAGCACAUCAGAAGGCGCAUUAGUUGAACUUGCGAGGAUAUGAUCUGUCCUCAUCAACAUGAGGAUCACCCAUGUGUCAGCUC | 0.0376 µM | 0.14 µM | 
UGUGACCGCCAUUCUCGCGACAUGAGGAUCACCCAUGUUUCCAGAAGGCUCCAGGCUUGUGCUCGAGAGGAUAUGGGAAGAUUC | 0.0284 µM | 0.0265 µM | 
